Among the data in ChEMBL document CHEMBL1156965, “Design, synthesis and antimalarial/anticancer evaluation of spermidine linked artemisinin conjugates designed to exploit polyamine transporters in Plasmodium falciparum and HL-60 cancer cell lines” (Bioorg Med Chem, 2010) are IC50 values, retold here.

In one assay the test system is Plasmodium falciparum. The experiment in a line: Antimalarial activity against chloroquine-sensitive Plasmodium falciparum 3D7 infected in human erythrocytes assessed as [3H]hypoxanthine incorporation after 24 hrs by liquid scintillation and luminescence counting. The class given is functional, organism-based. In outline: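 3D7 P. falciparum kept in human erythrocytes in RPMI-1640 with 25 mM HEPES, 32 mM NaHCO3, 10% human serum, under 3% O2/4% CO2/93% N2. Assay at 2% parasitemia, 0.5% haematocrit, triplicate, 37 °C. 0.5 µCi [3H]-hypoxanthine added after 24 h, then 24 h more (48 h total). Harvested and scintillation counted. IC50 by probit interpolation of log dose–response versus control wells.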

The subject of the next assay is HL-60. The experiment in a line: Antitumor activity against human HL60 cells after 72 hrs by MTT assay. The class given is functional, cell-based. Conditions: HL-60, 72 h. In short, it runs like this:
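HL-60 cells in RPMI-1640 with 10% FBS and 1% L-glutamine, passages 5–15, viability >95%. 2.5 × 10^4 cells/well exposed to 0.01–100 µM for 72 h, DMSO final <0.5% v/v. MTT added for 4 h at 37 °C, then SDS/DMF lysis for 4 h. A570, reference 590 nm, as % of vehicle. Quadruplicate, ≥3 experiments. IC50 from individual curves.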
In general terms: Tetrazolium dyes change colour on reduction, which living cells bring about.

One may read the IC50 as the concentration that gives 50% inhibition. Consider `C[C@H]1[C@@H](CCNCCCCN(CCCNC(=O)OC(C)(C)C)C(=O)OC(C)(C)C)O[C@@H]2O[C@@]3(C)CC[C@H]4[C@H](C)CC[C@@H]1[C@@]24OO3`, for which the IC50 in the assay on Plasmodium falciparum came out at 0.00021 µM; with HL-60, 11.6 µM.
Taken in the same sequence, the figures for `C[C@H]1[C@@H](CC(=O)N(CCCN)CCCCN)O[C@@H]2O[C@@]3(C)CC[C@H]4[C@H](C)CC[C@@H]1[C@@]24OO3` were 0.108 µM and more than 100 µM.
On the same counts, the results for `C[C@H]1[C@@H](CC(=O)NCCCCNCCCN)O[C@@H]2O[C@@]3(C)CC[C@H]4[C@H](C)CC[C@@H]1[C@@]24OO3` are 0.727 µM and 35.2 µM.
`C[C@H]1[C@@H](CCN(CCCN)CCCCN)O[C@@H]2O[C@@]3(C)CC[C@H]4[C@H](C)CC[C@@H]1[C@@]24OO3`: the IC50 is 0.0152 µM in the assay on Plasmodium falciparum and more than 100 µM in the assay with HL-60.
Take `C[C@H]1[C@@H](CCNCCCCNCCCN)O[C@@H]2O[C@@]3(C)CC[C@H]4[C@H](C)CC[C@@H]1[C@@]24OO3`: the half-inhibitory concentration (IC50) with Plasmodium falciparum came to 0.259 µM; in the assay with HL-60 it was 17.8 µM.
For `C[C@H]1[C@@H](CCNCCCN(CCCCNC(=O)OC(C)(C)C)C(=O)OC(C)(C)C)O[C@@H]2O[C@@]3(C)CC[C@H]4[C@H](C)CC[C@@H]1[C@@]24OO3`, the figures for the half-inhibitory concentration (IC50) in the assay with Plasmodium falciparum and with HL-60 were 0.00076 µM and 16.6 µM, respectively.
Taken in the same sequence, the figures for `C[C@H]1[C@@H](CC(=O)NCCCN(CCCCNC(=O)OC(C)(C)C)C(=O)OC(C)(C)C)O[C@@H]2O[C@@]3(C)CC[C@H]4[C@H](C)CC[C@@H]1[C@@]24OO3` were 0.0043 µM and 31.2 µM.
For `C[C@@H]1CC[C@H]2[C@@H](C)C(=O)O[C@@H]3O[C@@]4(C)CC[C@@H]1[C@]32OO4` [ARTEMISININ], the IC50 in the assay on Plasmodium falciparum was determined as 0.0092 µM.
Regarding `C[C@H]1[C@@H](CC(=O)N(CCCCNC(=O)OC(C)(C)C)CCCNC(=O)OC(C)(C)C)O[C@@H]2O[C@@]3(C)CC[C@H]4[C@H](C)CC[C@@H]1[C@@]24OO3`, the values for the IC50 in the assay on Plasmodium falciparum and in the assay on HL-60 were 0.0048 µM and more than 100 µM, respectively.
On the same counts, the results for `C[C@H]1[C@@H](CCNCCCNCCCCN)O[C@@H]2O[C@@]3(C)CC[C@H]4[C@H](C)CC[C@@H]1[C@@]24OO3` are 0.35 µM and 29.2 µM.
For `C[C@H]1[C@@H](CC(=O)NCCCNCCCCN)O[C@@H]2O[C@@]3(C)CC[C@H]4[C@H](C)CC[C@@H]1[C@@]24OO3`, the values for the IC50 in the assay with Plasmodium falciparum and in the assay on HL-60 were 0.081 µM and 47.7 µM, respectively.
As for `C[C@H]1[C@@H](CC(=O)NCCCCN(CCCNC(=O)OC(C)(C)C)C(=O)OC(C)(C)C)O[C@@H]2O[C@@]3(C)CC[C@H]4[C@H](C)CC[C@@H]1[C@@]24OO3`, the figures for the IC50 in the assay with Plasmodium falciparum and with HL-60 were 0.0026 µM and 22 µM, respectively.
As for `C[C@H]1[C@@H](CCN(CCCCNC(=O)OC(C)(C)C)CCCNC(=O)OC(C)(C)C)O[C@@H]2O[C@@]3(C)CC[C@H]4[C@H](C)CC[C@@H]1[C@@]24OO3`, the IC50 with Plasmodium falciparum was more than 0.1 µM; in the assay on HL-60, more than 100 µM.
